Results published in ChEMBL document CHEMBL1155007, “Synthesis and monoamine transporter binding properties of 2beta-[3'-(substituted benzyl)isoxazol-5-yl]- and 2beta-[3'-methyl-4'-(substituted phenyl)isoxazol-5-yl]-3beta-(substituted phenyl)tropanes” (Bioorg Med Chem, 2008).

Key:
[1] = molecular target: Sodium-dependent noradrenaline transporter (Homo sapiens, UniProt P23975); assay: Displacement of [3H]nisoxetine from NET
[2] = molecular target: Sodium-dependent serotonin transporter (Homo sapiens, UniProt P31645); assay: Displacement of [3H]paroxetine from 5HTT
Procedure, shortened: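 Competitive radioligand binding at the serotonin transporter, with 0.2 nM [3H]paroxetine as the final radioligand concentration. Compounds were tested as HCl salts. Values are means ± standard error of three or four experiments, each run in duplicate.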

[3] = molecular target: Sodium-dependent dopamine transporter (Homo sapiens, UniProt Q01959); assay: Displacement of [3H]WIN-35428 from DAT
Procedure, shortened: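 Competitive radioligand binding at the dopamine transporter, with 0.5 nM [3H]WIN35,428 as the final radioligand concentration. Compounds were tested as HCl salts. Values are means ± standard error of three or four experiments, each run in duplicate.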

Sequence of Sodium-dependent serotonin transporter (P31645 whole entry): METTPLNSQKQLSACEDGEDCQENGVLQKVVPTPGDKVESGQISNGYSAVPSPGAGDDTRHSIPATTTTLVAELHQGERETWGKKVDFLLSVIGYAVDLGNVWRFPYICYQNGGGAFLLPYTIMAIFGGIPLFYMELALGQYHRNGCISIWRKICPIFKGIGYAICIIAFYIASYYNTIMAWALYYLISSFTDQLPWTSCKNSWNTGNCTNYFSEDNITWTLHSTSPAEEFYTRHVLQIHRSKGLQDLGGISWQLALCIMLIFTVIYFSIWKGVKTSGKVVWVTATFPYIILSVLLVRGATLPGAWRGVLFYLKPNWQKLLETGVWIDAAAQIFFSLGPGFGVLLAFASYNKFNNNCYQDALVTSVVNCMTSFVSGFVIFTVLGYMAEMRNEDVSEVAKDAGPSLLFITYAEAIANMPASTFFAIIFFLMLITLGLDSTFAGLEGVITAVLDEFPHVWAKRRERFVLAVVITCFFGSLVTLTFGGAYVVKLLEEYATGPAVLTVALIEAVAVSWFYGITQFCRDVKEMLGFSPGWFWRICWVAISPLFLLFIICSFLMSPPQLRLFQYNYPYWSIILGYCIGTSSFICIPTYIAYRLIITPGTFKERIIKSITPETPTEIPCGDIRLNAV
Sequence of Sodium-dependent dopamine transporter (Q01959 whole entry): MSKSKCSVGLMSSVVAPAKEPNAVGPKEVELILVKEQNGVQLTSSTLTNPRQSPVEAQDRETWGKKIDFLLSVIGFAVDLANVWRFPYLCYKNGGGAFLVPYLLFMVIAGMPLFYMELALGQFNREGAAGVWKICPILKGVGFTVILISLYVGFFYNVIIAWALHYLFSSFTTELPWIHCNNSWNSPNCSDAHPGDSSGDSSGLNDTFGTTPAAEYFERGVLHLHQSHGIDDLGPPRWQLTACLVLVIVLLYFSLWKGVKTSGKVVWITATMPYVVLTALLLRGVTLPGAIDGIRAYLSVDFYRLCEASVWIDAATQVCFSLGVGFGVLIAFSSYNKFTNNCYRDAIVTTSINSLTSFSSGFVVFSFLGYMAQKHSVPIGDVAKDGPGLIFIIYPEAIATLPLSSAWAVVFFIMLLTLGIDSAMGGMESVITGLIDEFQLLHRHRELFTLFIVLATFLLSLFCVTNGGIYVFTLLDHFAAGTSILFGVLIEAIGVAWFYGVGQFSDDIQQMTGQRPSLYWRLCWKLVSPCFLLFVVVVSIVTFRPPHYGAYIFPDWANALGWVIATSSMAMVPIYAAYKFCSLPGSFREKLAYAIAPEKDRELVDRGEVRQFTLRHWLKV
Sequence of Sodium-dependent noradrenaline transporter (P23975 whole entry): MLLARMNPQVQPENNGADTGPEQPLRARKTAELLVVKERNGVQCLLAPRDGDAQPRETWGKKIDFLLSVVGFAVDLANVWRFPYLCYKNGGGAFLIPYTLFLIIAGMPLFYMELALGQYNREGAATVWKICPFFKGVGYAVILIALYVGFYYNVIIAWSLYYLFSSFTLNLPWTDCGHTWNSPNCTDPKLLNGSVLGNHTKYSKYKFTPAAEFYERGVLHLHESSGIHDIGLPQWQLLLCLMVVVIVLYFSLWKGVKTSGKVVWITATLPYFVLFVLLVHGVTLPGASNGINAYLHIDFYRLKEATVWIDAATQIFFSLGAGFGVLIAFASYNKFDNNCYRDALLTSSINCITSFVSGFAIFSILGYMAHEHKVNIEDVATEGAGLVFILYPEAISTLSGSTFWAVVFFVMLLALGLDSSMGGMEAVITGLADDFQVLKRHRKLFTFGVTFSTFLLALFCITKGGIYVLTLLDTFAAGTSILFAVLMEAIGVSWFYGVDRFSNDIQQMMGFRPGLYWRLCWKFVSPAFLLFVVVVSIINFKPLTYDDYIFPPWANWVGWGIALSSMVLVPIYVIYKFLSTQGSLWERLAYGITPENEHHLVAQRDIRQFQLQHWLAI

| SMILES | Ki [1] [nM] | Ki [2] [nM] | IC50 [3] [nM] |
| --- | --- | --- | --- |
| Cc1ccc(-c2c(C)noc2[C@@H]2C3CCC(C[C@@H]2c2ccc(C)cc2)N3C)cc1 (some centres not stated) | > 2000 | 1000 | 173 |
| COc1ccc(-c2c(C)noc2[C@@H]2C3CCC(C[C@@H]2c2ccc(C)cc2)N3C)cc1 (some centres not stated) | 1300 | > 2000 | 119 |
| COc1ccc(-c2cc([C@@H]3C4CCC(C[C@@H]3c3ccc(Cl)cc3)N4C)on2)cc1 (some centres not stated) | 454 | 535 | 1.57 |
| CN1C2CCC1[C@@H](c1cc(Cc3ccc(F)cc3)no1)[C@@H](c1ccc(Cl)cc1)C2 (some centres not stated) | 435 | 72 | 8.6 |
| COc1ccc(-c2cc([C@@H]3C4CCC(C[C@@H]3c3ccc(C)cc3)N4C)on2)cc1 (some centres not stated) | 455 | 366 | 3.93 |
| Cc1noc([C@@H]2C3CCC(C[C@@H]2c2ccc(Cl)cc2)N3C)c1-c1ccc(Cl)cc1 (some centres not stated) | 788 | 387 | 68.7 |
| Cc1ccc([C@H]2CC3CCC([C@H]2c2onc(C)c2-c2ccc(F)cc2)N3C)cc1 (some centres not stated) | 349 | > 2000 | 76 |
| Cc1ccc([C@H]2CC3CCC([C@H]2c2onc(C)c2-c2ccc(Cl)cc2)N3C)cc1 (some centres not stated) | 519 | 864 | 65.7 |
| COc1ccc(-c2c(C)noc2[C@@H]2C3CCC(C[C@@H]2c2ccc(Cl)cc2)N3C)cc1 (some centres not stated) | > 2000 | 1800 | 81.6 |
| CN1C2CCC1[C@@H](c1cc(-c3ccc(Cl)cc3)no1)[C@@H](c1ccc(Cl)cc1)C2 (some centres not stated) | > 2000 | > 2000 | 6.42 |
| Cc1ccc(Cc2cc([C@@H]3C4CCC(C[C@@H]3c3ccc(Cl)cc3)N4C)on2)cc1 (some centres not stated) | 1100 | 42.9 | 22.1 |
| Cc1ccc([C@H]2CC3CCC([C@H]2c2cc(Cc4ccc(F)cc4)no2)N3C)cc1 (some centres not stated) | 454 | 113 | 5.9 |
| Cc1ccc([C@H]2CC3CCC([C@H]2c2cc(-c4ccc(Cl)cc4)no2)N3C)cc1 (some centres not stated) | > 2000 | > 2000 | 8.74 |
| Cc1ccc(-c2cc([C@@H]3C4CCC(C[C@@H]3c3ccc(Cl)cc3)N4C)on2)cc1 (some centres not stated) | 1030 | 522 | 4.09 |
| Cc1ccc(Cc2cc([C@@H]3C4CCC(C[C@@H]3c3ccc(C)cc3)N4C)on2)cc1 (some centres not stated) | 770 | 89.7 | 6.9 |
| Cc1ccc(-c2c(C)noc2[C@@H]2C3CCC(C[C@@H]2c2ccc(Cl)cc2)N3C)cc1 (some centres not stated) | > 2000 | 297 | 135 |
| Cc1noc([C@@H]2C3CCC(C[C@@H]2c2ccc(Cl)cc2)N3C)c1-c1ccc(F)cc1 (some centres not stated) | 466 | 908 | 111 |
| Cc1ccc(-c2cc([C@@H]3C4CCC(C[C@@H]3c3ccc(C)cc3)N4C)on2)cc1 (some centres not stated) | > 2000 | > 2000 | 13 |
| Cc1ccc([C@H]2CC3CCC([C@H]2c2cc(Cc4ccc(Cl)cc4)no2)N3C)cc1 (some centres not stated) | 840 | 85 | 22.2 |
| Cc1ccc([C@H]2CC3CCC([C@H]2c2cc(-c4ccc(F)cc4)no2)N3C)cc1 (some centres not stated) | 552 | > 2000 | 6.45 |
| CN1C2CCC1[C@@H](c1cc(Cc3ccc(Cl)cc3)no1)[C@@H](c1ccc(Cl)cc1)C2 (some centres not stated) | 677 | 79 | 17.5 |
| COc1ccc(Cc2cc([C@@H]3C4CCC(C[C@@H]3c3ccc(C)cc3)N4C)on2)cc1 (some centres not stated) | 357 | 41.1 | 9.6 |
| COc1ccc(Cc2cc([C@@H]3C4CCC(C[C@@H]3c3ccc(Cl)cc3)N4C)on2)cc1 (some centres not stated) | 347 | 14.4 | 6.1 |
| CN1C2CCC1[C@@H](c1cc(-c3ccc(F)cc3)no1)[C@@H](c1ccc(Cl)cc1)C2 (some centres not stated) | 553 | 660 | 1.86 |
